Test results as given in paper PMC10334013 (International Journal of Tryptophan Research : IJTR, 2023).

Key:
IL1B = type: cell-based, human; conditions: FLS co-treated with 0.5 ng/mL IL1β, 24 hours; TCDD 10 nM
Method in brief: (§1)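 Primary human fibroblast-like synoviocytes from healthy donors, kept and treated in Synoviocyte Growth Medium. […] RNA was isolated and transcripts quantified by real-time qPCR relative to ACTB, normalised to TCDD (10 nM) and vehicle. Mean ± SEM; one-way ANOVA.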

EREG = type: cell-based, human; conditions: FLS co-treated with 0.5 ng/mL IL1β, 24 hours; TCDD 10 nM
Method in brief: as §1

human AHR = biological target: T1, human AHR (Homo sapiens, UniProt P35869); test: Human AHR-dependent luciferase reporter assay; type: cell-based; conditions: HepG2 40/6 luciferase reporter, 4 hours, normalized to 10 nM TCDD and VEH
T1 sequence (P35869 11-848): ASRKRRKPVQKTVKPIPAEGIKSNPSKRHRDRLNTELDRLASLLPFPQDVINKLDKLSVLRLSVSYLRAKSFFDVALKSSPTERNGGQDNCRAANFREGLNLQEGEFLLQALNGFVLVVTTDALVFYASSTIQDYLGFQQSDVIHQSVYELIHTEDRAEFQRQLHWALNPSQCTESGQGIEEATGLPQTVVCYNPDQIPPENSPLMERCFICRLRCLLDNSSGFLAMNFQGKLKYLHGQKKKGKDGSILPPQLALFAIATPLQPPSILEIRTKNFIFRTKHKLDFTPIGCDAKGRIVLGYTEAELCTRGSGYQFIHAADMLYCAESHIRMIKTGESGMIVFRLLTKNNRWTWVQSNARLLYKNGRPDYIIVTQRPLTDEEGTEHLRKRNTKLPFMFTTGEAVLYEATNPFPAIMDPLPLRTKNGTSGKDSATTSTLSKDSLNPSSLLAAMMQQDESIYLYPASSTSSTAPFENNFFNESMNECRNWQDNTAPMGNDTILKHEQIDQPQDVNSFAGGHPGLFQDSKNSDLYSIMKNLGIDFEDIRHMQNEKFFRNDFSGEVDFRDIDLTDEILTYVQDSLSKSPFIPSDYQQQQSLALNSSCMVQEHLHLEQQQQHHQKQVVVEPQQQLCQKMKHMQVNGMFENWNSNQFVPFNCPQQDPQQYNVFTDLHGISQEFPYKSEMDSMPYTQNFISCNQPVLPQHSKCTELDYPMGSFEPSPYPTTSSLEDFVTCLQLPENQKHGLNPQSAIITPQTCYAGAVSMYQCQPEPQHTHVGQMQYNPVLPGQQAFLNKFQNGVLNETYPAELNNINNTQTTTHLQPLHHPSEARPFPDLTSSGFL

mouse AHR = test: Mouse AHR-dependent luciferase reporter assay; type: cell-based; conditions: Hepa 1.1 cells, 4 hours, mean concentrations measured in mouse sera
Method in brief: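 Hepa 1.1 cells were grown in αMEM with 8% FBS and 1% penicillin-streptomycin, then seeded 24 h before treatment. […] Lysate luciferase was read by luminometer and compared with vehicle; one-way ANOVA.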

AHR target gene, CYP1A1 = test: CYP1A1 induction in Caco2 cells; type: cell-based, human; conditions: 4 hours, mean serum concentrations

EC25 (human AHR)	Compound	other results
19.2 µM	O=C(O)CCc1c[nH]c2ccccc12 [Indole-3-propionic acid, indole-3-propionic acid]	
0.0408 µM	O=C(O)c1cc(=O)c2ccccc2[nH]1 [Kynurenic acid, kynurenic acid]	

Continued, compound first:

Compound	EC25 (human AHR)	other results
Clc1cc2c(cc1Cl)Oc1cc(Cl)c(Cl)cc1O2 [TCDD, 2,3,7,8-tetrachlorodibenzo-p-dioxin]		induction in IL1B expression (IL1B): 192 fold; induction in EREG expression (EREG): 27 fold
O=C(O)C(O)Cc1c[nH]c2ccccc12 (centres unmarked) [Indole-3-lactic acid, indole-3-lactic acid]	25.9 µM	
Nc1ccccc1C(=O)CC(N)C(=O)O (centres unmarked) [Kynurenine, kynurenine]	1.76 µM	induction of luciferase activity relative to the vehicle treatment (mouse AHR): ~ 6 fold; AHR activity (CYP1A1 transcripts by qPCR) versus vehicle (AHR target gene, CYP1A1): significantly different from the vehicle treatment
